Converted amounts (≈) assume the structure as drawn.
Columns and labels:
Staphylococcus aureus [1] = experiment: Antibacterial activity against methicillin-sensitive Staphylococcus aureus ATCC 29213 measured after 16 to 18 hrs; assay type: functional; conditions: time 16-18 hrs
In short: (§1)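 Broth microdilution MIC. Strains grown on MHA; a single colony was grown overnight in CA-MHB at 37 °C with shaking for 18–24 h. Cultures were diluted by OD600 to ~10⁶ cfu/mL and exposed to compound at […]. Plates were incubated at 37 °C for 16-18 h. MIC = lowest concentration with no visible growth. Levofloxacin was the reference. Three independent runs, each in duplicate.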

Staphylococcus aureus [2] = experiment: Antibacterial activity against methicillin-resistant Staphylococcus aureus NR100 measured after 16 to 18 hrs; assay type: functional; conditions: time 16-18 hrs; in short: as §1
Staphylococcus aureus [3] = experiment: Antibacterial activity against methicillin-resistant Staphylococcus aureus NR119 measured after 16 to 18 hrs; assay type: functional; conditions: time 16-18 hrs; in short: as §1
Staphylococcus aureus [4] = experiment: Antibacterial activity against methicillin-resistant Staphylococcus aureus NR10129 measured after 16 to 18 hrs; assay type: functional; conditions: time 16-18 hrs; in short: as §1
Staphylococcus aureus [5] = experiment: Antibacterial activity against methicillin-resistant Staphylococcus aureus NR10198 measured after 16 to 18 hrs; assay type: functional; conditions: time 16-18 hrs; in short: as §1
Staphylococcus aureus [6] = experiment: Antibacterial activity against methicillin-resistant Staphylococcus aureus NR10192 measured after 16 to 18 hrs; assay type: functional; conditions: time 16-18 hrs; in short: as §1
Staphylococcus aureus [7] = experiment: Antibacterial activity against methicillin-resistant Staphylococcus aureus NR10186 measured after 16 to 18 hrs; assay type: functional; conditions: time 16-18 hrs; in short: as §1
Staphylococcus aureus [8] = experiment: Antibacterial activity against methicillin-resistant Staphylococcus aureus NR10193 measured after 16 to 18 hrs; assay type: functional; conditions: time 16-18 hrs; in short: as §1
Staphylococcus aureus [9] = experiment: Antibacterial activity against methicillin-resistant Staphylococcus aureus NR10194 measured after 16 to 18 hrs; assay type: functional; conditions: time 16-18 hrs; in short: as §1
Staphylococcus aureus [10] = experiment: Antibacterial activity against methicillin-resistant Staphylococcus aureus NR10191 measured after 16 to 18 hrs; assay type: functional; conditions: time 16-18 hrs; in short: as §1
Staphylococcus aureus [11] = experiment: Antibacterial activity against vancomycin-resistant Staphylococcus aureus VRS1 measured after 16 to 18 hrs; assay type: functional; conditions: time 16-18 hrs; in short: as §1
Staphylococcus aureus [12] = experiment: Antibacterial activity against vancomycin-resistant Staphylococcus aureus VRS4 measured after 16 to 18 hrs; assay type: functional; conditions: time 16-18 hrs; in short: as §1
Staphylococcus aureus [13] = experiment: Antibacterial activity against vancomycin-resistant Staphylococcus aureus VRS12 measured after 16 to 18 hrs; assay type: functional; conditions: time 16-18 hrs; in short: as §1
Escherichia coli = experiment: Antibacterial activity against Escherichia coli ATCC 25922 measured after 16 to 18 hrs; assay type: functional; conditions: time 16-18 hrs; in short: as §1
Staphylococcus aureus [14] = experiment: Antibacterial activity against Staphylococcus aureus ATCC 29213 measured after 16 to 18 hrs; assay type: functional; conditions: time 16-18 hrs; in short: as §1
Klebsiella pneumoniae = experiment: Antibacterial activity against Klebsiella pneumoniae BAA-1705 measured after 16 to 18 hrs; assay type: functional; conditions: ATCC BAA-1705, time 16-18 hrs; in short: as §1
Acinetobacter baumannii = experiment: Antibacterial activity against Acinetobacter baumannii BAA1605 measured after 16 to 18 hrs; assay type: functional; conditions: time 16-18 hrs; in short: as §1
Pseudomonas aeruginosa = experiment: Antibacterial activity against Pseudomonas aeruginosa ATCC 27853 measured after 16 to 18 hrs; assay type: functional; conditions: time 16-18 hrs; in short: as §1
[15] = tested on: Mycobacterium tuberculosis; experiment: Antitubercular activity against Mycobacterium tuberculosis H37Rv ATCC 27294 measured after 7 days by broth microdilution method; assay type: functional; conditions: H37Rv ATCC 27294, 168 h, time 7 day
In short: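 H37Rv in Middlebrook 7H9 with 10% ADC, 0.2% glycerol, 0.05% Tween-80. Inoculum ~10⁶ cfu/mL set by OD600. Twofold serial dilutions, 0.0064–0.00005 g/100 mL. Incubated at 37 °C for 7 days, then Presto blue resazurin read-out. MIC = lowest concentration inhibiting visible growth. Triplicate runs, each in duplicate.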

[16] = tested on: Mycobacteroides abscessus; experiment: Antimycobacterial activity against Mycobacterium abscessus ATCC 19977 by broth microdilution method; assay type: functional
In short: (§2)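 Broth microdilution MIC in Middlebrook 7H9 with 10% ADC-Tween-80 (BSA, dextrose, 0.2% glycerol, 0.05% Tween-80). Inoculum ~10⁶ cfu/mL set by OD600. Compounds were twofold serially diluted, 0.0064–0.00005 g/100 mL (DMSO stocks). Presto blue resazurin dye was used as read-out. MIC = lowest concentration inhibiting visible growth. Triplicate runs, each in duplicate.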

[17] = tested on: Mycolicibacterium fortuitum; experiment: Antimycobacterial activity against Mycobacterium fortuitum ATCC 6841 by broth microdilution method; assay type: functional; in short: as §2
Mycobacteroides chelonae = experiment: Antimycobacterial activity against Mycobacterium chelonae ATCC 35752 by broth microdilution method; assay type: functional; in short: as §2
[18] = Cytotoxicity against African green monkey Vero cells assessed as reduction in cell viability measured after 72 hrs by MTT assay; assay type: cell-based; conditions: chlorocebus sabaeus
In short: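 Vero cells (ATCC CCL-81), ~10³ cells/well, held 24 h at 37 °C in 5% CO₂. Compound at 100–5 mg/L for 72 h. MTT was added for 4 h, formazan dissolved in DMSO, OD read at 540 nm. CC50 = concentration giving 50% viability reduction. Doxorubicin was the positive control. Triplicate.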

[19] = Selectivity index, ratio of CC50 for cytotoxicity against African green monkey Vero cells to MIC for antibacterial activity against Staphylococcus aureus ATCC 29213; assay type: toxicity, cell-based; conditions: read-out: Selectivity Index
In short: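 SI = Vero CC50 (MTT, 72 h) divided by MIC against S. aureus ATCC 29213 (CA-MHB broth microdilution, 16-18 h, 37 °C).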

## C[C@@H](O)[C@H]1C(=O)N2C(C(=O)O)=C(S[C@@H]3CN[C@H](C(=O)N(C)C)C3)[C@H](C)[C@H]12 [MEROPENEM]
Staphylococcus aureus [1]
  MIC: 0.0625 µg/mL (≈ 0.163 µM)
Staphylococcus aureus [2]
  MIC: 32 µg/mL (≈ 83.4 µM)
Staphylococcus aureus [3]
  MIC: 64 µg/mL (≈ 167 µM)
Staphylococcus aureus [4]
  MIC: 4 µg/mL (≈ 10.4 µM)
Staphylococcus aureus [5]
  MIC: 4 µg/mL (≈ 10.4 µM)
Staphylococcus aureus [6]
  MIC: 64 µg/mL (≈ 167 µM)
Staphylococcus aureus [7]
  MIC: 8 µg/mL (≈ 20.9 µM)
Staphylococcus aureus [8]
  MIC: 64 µg/mL (≈ 167 µM)
Staphylococcus aureus [9]
  MIC: 1 µg/mL (≈ 2.61 µM)
Staphylococcus aureus [10]
  MIC: 64 µg/mL (≈ 167 µM)
Staphylococcus aureus [11]
  MIC: 64 µg/mL (≈ 167 µM)
Staphylococcus aureus [12]
  MIC: 64 µg/mL (≈ 167 µM)
Staphylococcus aureus [13]
  MIC: 16 µg/mL (≈ 41.7 µM)

## FC(F)(F)c1nc2ccc(Nc3nc(-c4cccs4)nc4ccccc34)cc2[nH]1
Escherichia coli
  MIC: > 64 µg/mL
Staphylococcus aureus [14]
  MIC: 64 µg/mL (≈ 156 µM)
Klebsiella pneumoniae
  MIC: > 64 µg/mL
Acinetobacter baumannii
  MIC: > 64 µg/mL
Pseudomonas aeruginosa
  MIC: > 64 µg/mL
[15]
  MIC: 64 µg/mL (≈ 156 µM)
[16]
  MIC: > 64 µg/mL
[17]
  MIC: > 64 µg/mL
Mycobacteroides chelonae
  MIC: > 64 µg/mL

## CC[C@@H](CO)NCCN[C@@H](CC)CO [ETHAMBUTOL]
[15]
  MIC: 1 µg/mL (≈ 4.89 µM)

## NNC(=O)c1ccncc1 [ISONIAZID]
[15]
  MIC: 0.03 µg/mL (≈ 0.219 µM)

## O=C(Nc1ccc(Nc2nc(-c3ccccc3)nc3ccccc23)cc1)c1cc(Br)ccc1Cl
[15]
  MIC: 4 µg/mL (≈ 7.55 µM)

## CO[C@H]1/C=C/O[C@@]2(C)Oc3c(C)c(O)c4c(O)c(c(/C=N/N5CCN(C)CC5)c(O)c4c3C2=O)NC(=O)/C(C)=C\C=C\[C@H](C)[C@H](O)[C@@H](C)[C@@H](O)[C@@H](C)[C@H](OC(C)=O)[C@@H]1C [RIFAMPIN]
[15]
  MIC: 0.06 µg/mL (≈ 0.0729 µM)

## N#Cc1ccc(/C=C/c2nc3ccccc3c(=O)n2-c2ccc(C(=O)O)c(O)c2)cc1
Staphylococcus aureus [14]
  MIC: 0.03 µg/mL (≈ 0.0733 µM)
[15]
  MIC: 64 µg/mL (≈ 156 µM)

## CN[C@H](CC(C)C)C(=O)N[C@H]1C(=O)N[C@@H](CC(N)=O)C(=O)N[C@H]2C(=O)N[C@H]3C(=O)N[C@H](C(=O)N[C@H](C(=O)O)c4cc(O)cc(O)c4-c4cc3ccc4O)[C@H](O)c3ccc(c(Cl)c3)Oc3cc2cc(c3O[C@@H]2O[C@H](CO)[C@@H](O)[C@H](O)[C@H]2O[C@H]2C[C@](C)(N)[C@H](O)[C@H](C)O2)Oc2ccc(cc2Cl)[C@H]1O [VANCOMYCIN]
Staphylococcus aureus [11]
  MIC: > 64 µg/mL
Staphylococcus aureus [12]
  MIC: > 64 µg/mL
Staphylococcus aureus [13]
  MIC: > 64 µg/mL

## CN[C@@H]1[C@H](O[C@H]2[C@H](O[C@H]3[C@H](O)[C@@H](O)[C@H](N=C(N)N)[C@@H](O)[C@@H]3N=C(N)N)O[C@@H](C)[C@]2(O)C=O)O[C@@H](CO)[C@H](O)[C@H]1O [STREPTOMYCIN]
[15]
  MIC: 1 µg/mL (≈ 1.72 µM)

## Clc1ccc(-c2nc(Nc3ccc(-c4nc5cc(Cl)ccc5[nH]4)cc3)c3ccccc3n2)cc1
Escherichia coli
  MIC: > 64 µg/mL
Staphylococcus aureus [14]
  MIC: > 64 µg/mL
Klebsiella pneumoniae
  MIC: > 64 µg/mL
Acinetobacter baumannii
  MIC: > 64 µg/mL
Pseudomonas aeruginosa
  MIC: > 64 µg/mL

## COc1ccc(-c2nc(Nc3ccc(-c4nc5cc([N+](=O)[O-])ccc5[nH]4)cc3)c3ccccc3n2)cc1OC
Escherichia coli
  MIC: > 64 µg/mL
Staphylococcus aureus [14]
  MIC: > 64 µg/mL
Klebsiella pneumoniae
  MIC: > 64 µg/mL
Acinetobacter baumannii
  MIC: > 64 µg/mL
Pseudomonas aeruginosa
  MIC: > 64 µg/mL
[15]
  MIC: 8 µg/mL (≈ 15.4 µM)
[16]
  MIC: > 64 µg/mL
[17]
  MIC: 4 µg/mL (≈ 7.71 µM)
Mycobacteroides chelonae
  MIC: 8 µg/mL (≈ 15.4 µM)
[18]
  CC50 at 72 h: 100 µg/mL (≈ 193 µM)
[19]
  selectivity ratio: 12.5
